Assay: Toxicity liver stage against HepG2, at 10uM
Format: cell-based
Parameters: test concentration 10 uM, cell line HepG2-A16-CD81EGFP
Conditions: human, HepG2-A16-CD81EGFP cells; read-out: INHIBITION
Summary of the method: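 Uninfected HepG2-A16-CD81EGFP cells, 3 × 10^3 per well, 1536-well, plated on prespotted compound at 10 μM final, parasite-free screening media added to match infected plates; puromycin 10 μM positive, DMSO 0.5% negative; run in parallel with 48 h PbLuc assay at 37 °C, 5% CO2; viability by CellTiter-Glo luminescence, normalized to controls.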

| SMILES | cytotoxicity at 10 µM |
| --- | --- |
| Cc1cc(C(=O)CN2CCN(c3nccs3)CC2)c(C)n1C1CC1 | 10.6% |
| COc1cc(CNC(=O)Nc2nnc(C(C)C)s2)ccn1 | -8.24% |
| CC(=O)NCCNC(=O)c1sc(-c2ccc(C)cc2C)nc1C | -7.62% |
| O=C(c1coc(COc2cccc3cnccc23)n1)N1CCSCC1 | -77.9% |
| COCCCN(Cc1cnc(-c2cccs2)nc1)C1CCN(C)CC1 | -3.85% |
| CN(Cc1cnn(C)c1)C(=O)c1cc(C(F)(F)F)n(C)n1 | 8.52% |
| c1cncc(OCCNC2Cc3ccccc3C2)c1 | 4.32% |
| CCC(=O)N1CCN(C(=O)CCn2cccn2)CC1 | -2.6% |
| CNc1nc(CNC(=O)Nc2cccc(CC(F)(F)F)c2)cs1 | -9.77% |
| CC(=O)NCCCn1ncc2c(C)cccc21 | 9.68% |
| Cc1ccc2c(n1)N(Cc1cccnc1)CCN(Cc1cnn(C)c1)C2 | 9.12% |
| CNS(=O)(=O)CCn1cc(-c2cc3c(cc2OC)CCC3)nn1 | -2.12% |
| CC(C(=O)N1CCCC1)N1CCN(c2ncc(Cl)cn2)CC1 (stereo unspecified) | -3.34% |
| COc1c(CNCc2cccc(CS(C)(=O)=O)c2)c(C)nn1C | -5.6% |
| CC1CN(S(=O)(=O)c2ccc(F)cc2)c2cccnc2O1 (stereo unspecified) | -0.781% |
| COc1ccc(C(=O)N2CCCCC2c2nc(C)cs2)nn1 (stereo unspecified) | -6.77% |
| Cc1cc(CC(C)Nc2nc(C3CCCC3)nc3c2cnn3C)[nH]n1 (stereo unspecified) | -6.12% |
| CS(=O)(=O)NCc1cc2n(n1)CCCN(Cc1cc3ccccc3o1)C2 | 0.403% |
| CCOCc1ccccc1NC(=O)NCC(C)(O)c1ccsc1 (stereo unspecified) | -1.09% |
| O=C(CC1CCCCC1)NC1CCCc2nc(N3CCOCC3)ncc21 (stereo unspecified) | -5.24% |
| COCC(NC1CSCCSC1)c1ccnn1C (stereo unspecified) | 4.34% |
| Cc1cc(CN2CCN(c3ccc4nncn4n3)C(C)C2)on1 (stereo unspecified) | 6.91% |
| Cc1cc2cc(NC(=O)Cn3ncc(N4CCCC4)cc3=O)ccc2o1 | -0.273% |

| SMILES | cytotoxicity at 10 µM |
| --- | --- |
| Cn1cccc1C(=O)N1C[C@@H]2CCN(c3cccnc3)C[C@@H]2C1 | -58.3% |
| O=c1n(Cc2ccccc2F)nc2ncccn12 | -4.49% |
| COCC(=O)NCC1Cn2nnc(-c3ccoc3)c2CO1 (stereo unspecified) | 17% |
| Cc1nc(CNc2ccc(C(=O)NCc3ccco3)cc2C)no1 | 5.38% |
| COC(=O)CCC(=O)NC1CCCc2cc(OC(F)F)ccc21 (stereo unspecified) | -4.52% |
| CC(C)Oc1ccc(Cl)c(C(=O)N2CCN(CCO)CC2)n1 | -3.82% |
| N#Cc1ccc(S(=O)(=O)NC(=O)C2CC2)c(C(F)(F)F)c1 | -11.1% |
| Cn1cccc1C(=O)NCc1cn2c(n1)CN(S(=O)(=O)C1CC1)CC2 | -114% |
| O=S(=O)(NCC1COc2ccccc2C1)N1CCCCC1 (stereo unspecified) | -0.628% |
| COc1cc(-c2cc(=O)[nH]cn2)cc(OC)c1OC | -12.5% |
| COc1cccc(-c2cc(NCC(=O)O)nc3[nH]ccc23)n1 | 8.09% |
| O=C(NC1CCCC1)c1ccnc(C2CCNCC2)c1 | -11.3% |
| O=C(C1COCCO1)N1CCN(CC(F)(F)F)c2ccccc21 (stereo unspecified) | 7.36% |
| Cc1cnn(CC2CN(Cc3cccc(OC(C)C)c3)CCO2)c1 (stereo unspecified) | -4.83% |
| CC(C)C(C)NC(=O)Nc1cccc(OCC#N)c1 (stereo unspecified) | -1.13% |
| COCCOc1ccc(F)cc1NCc1nc2ccccc2n1C | 6.29% |
| Cc1nc(C2CCCN(C(=O)C(C)(C)n3cc(Cl)cn3)C2)no1 (stereo unspecified) | -2.09% |
| Cc1noc(C)c1-c1cnc(CC2CCN(C(=O)c3cc[nH]n3)C2)cn1 (stereo unspecified) | 3.6% |
| COc1ccc(C(=O)N2CCO[C@H]3[C@H](OCC4CC4)CC[C@@H]32)cc1F | 18.2% |
| O=C(O)c1ccnc(-c2ccnc(COc3cccc(F)c3)n2)c1 | -2.31% |
| COc1ccc(NC(=O)Nc2c(O)c3ccccc3oc2=O)cc1 | -9.87% |
| CC(=O)N1CCCC(C(=O)N2Cc3nc(C)n(C)c(=O)c3C2)C1 (stereo unspecified) | -3.65% |
| COc1ccc(-c2csc(N)c2C#N)cc1 | 4.07% |

| SMILES | cytotoxicity at 10 µM |
| --- | --- |
| CSCc1cccc(S(=O)(=O)NCCCO)c1 | -7.5% |
| O=C(NCCC1Cc2ccccc2C1)N1CCCC(O)C1 (stereo unspecified) | 22.2% |
| COc1cccnc1NC(=O)COc1ccc(F)cc1F | 8.68% |
| CCc1nnc2n1CCN(C(=O)c1cc(Br)c[nH]1)C2 | -7.93% |
| Cc1nn(C)c(N2CCOCC2)c1CN[C@@H]1c2ccccc2C[C@@H]1O | -12.2% |
| Cn1nccc1NCc1cc2cc(F)ccc2o1 | 8.57% |
| O=C(CC1CCCC1)N1CCC(c2nnc(-c3ccccn3)o2)CC1 | -3.32% |
| CS(=O)(=O)c1ccc(O[C@H]2COCCN(Cc3ccncc3)C2)cc1 | -5.33% |
| Cc1cnn(CC2CN(Cc3ccc(C(N)=O)cc3)CCO2)c1 (stereo unspecified) | -2.28% |
| Cc1ccc(Oc2cc(CN)ccn2)cc1C | -0.578% |
| Nc1nc2c(c(=O)[nH]1)CCN(C(=O)c1ccccc1N1CCCC1)C2 | 1.79% |
| CC(C)N1CCCn2nc(C(=O)NCc3ccccc3F)cc2C1 | -4.87% |
| c1cncc(-c2ccnn2CN2CCOCC2)c1 | 3.44% |
| CCOCC(=O)Nc1ccc(N2CCSCC2)cc1C | 9.53% |
| Cc1noc(C)c1C(C)C(=O)N1CCCN(C)c2ccc(Cl)cc21 (stereo unspecified) | 3.89% |
| O=C(NCC(O)c1ccc(F)cc1)C1CCN(C2CCCCC2)CC1 (stereo unspecified) | 5.67% |
| CCCc1cc(CNC2CCN(c3cc(C(C)C)nc(C)n3)CC2)on1 | -13.6% |
| COCCn1ccnc1C1CCCN(C(=O)c2cc(F)cc(F)c2)C1 (stereo unspecified) | 8.86% |
| CSc1ncc(Cl)c(C(=O)NC(Cc2ccccc2)C(=O)O)n1 (stereo unspecified) | -17.3% |
| Cc1c(C(=O)NCCC2CN(C)CCO2)n(C)c2c(C)cccc12 (stereo unspecified) | -3.83% |
| CCC(O)CN1CCN(C(=O)c2cccn2Cc2ccncc2)CC1 (stereo unspecified) | -13% |
| CC(Cc1ccccc1F)C(=O)Nc1ccc(OCCC(N)=O)cc1 (stereo unspecified) | -5.56% |
| Fc1ccc(C(NCc2nnc(C3CC3)o2)C2CCC2)cc1 (stereo unspecified) | -48.1% |

| SMILES | cytotoxicity at 10 µM |
| --- | --- |
| CC(C)OCCCN(Cc1ccncc1)Cc1cc(F)ccc1F | -29.2% |
| CCC(O)Cn1cc(C2=CCN(Cc3ccc(OC)cc3)CC2)cn1 (stereo unspecified) | -3.94% |
| COc1cccc(-n2c(C)cc(C(=O)NS(C)(=O)=O)c2C)c1 | -6% |
| CC(C)CN1C[C@@H](C(=O)O)C[C@@H](C(=O)NCc2ccncc2)C1 | -147% |
| CN1N=C(C(=O)N2CCN(c3ncccc3Cl)CC2)CCC1=O | 0.0793% |
| O=C([C@H]1C[C@H]2OCC[C@H]2N(Cc2ccoc2)C1)N1CCCO1 | -69.8% |
| Cc1nc(CNC(=O)NC2CC(C)(C)OC2(C)C)sc1C (stereo unspecified) | -3.77% |
| CC(C)c1cc(C(=O)N2CCN(Cc3ccc(C#N)cc3)CC2)n[nH]1 | 26.3% |
| Cc1nc(-c2ccoc2)n(CC(=O)N(C)CC(C)C)c1C | -4.5% |
| c1cncc(-c2noc(C3CN(Cc4cccs4)C3)n2)c1 | -6.87% |
| COCC(=O)N1CCc2nc(NC(C)C)nc(NC(C)C)c2CC1 | -104% |
| Cc1nc(C)n(CC2CCCN(Cc3nc(-c4ccco4)no3)C2)n1 (stereo unspecified) | -11.5% |
| CCOCC(O)CN1CCN(C(=O)c2ccc(OC)cc2)CC1 (stereo unspecified) | 5.22% |
| CCOc1ccc(CN2CCN(CCOC)[C@@H]3CS(=O)(=O)C[C@@H]32)cc1 | -1.25% |
| CN1CCCN(C(=O)c2ccnn2-c2ccc3ccccn23)CC1 | -107% |
| Cc1nc(CN2CCC(c3ccnn3CCO)CC2)oc1C | -15.9% |
| O=C(C1CCOCC1)N1CCC(OCc2cccnc2)CC1 | 2.12% |
| O=C(c1ccncc1)N1CCN(c2ccc(F)cc2Cl)CC1 | -140% |
| CN(Cc1cncnc1)[C@H]1CN(C(=O)c2ccc[nH]2)[C@@H]2CCCO[C@@H]21 | -107% |
| Cc1ccncc1-n1cc(CCO)cn1 | -2.51% |
| Cc1ccc(F)c(NC(=O)NCCCn2nc3ccccn3c2=O)c1 | -13.3% |
| CCN1CCCC(C)(C(=O)NCCCc2nc(C)cs2)C1 (stereo unspecified) | 1.54% |
| CC(C)CS(=O)(=O)Nc1ccc2c(c1)OCC(C)(C)C(=O)N2C | -0.123% |

| SMILES | cytotoxicity at 10 µM |
| --- | --- |
| c1csc(CN2C[C@@H](n3cccn3)[C@H]3OCCC[C@H]32)c1 | 1.63% |
| CCn1cc(NC(=O)c2c(C)nn(C)c2C)c(C(N)=O)n1 | 0.946% |
| O=C(N1CCOCC1)[C@@]12CCO[C@@H]1CCN(CC1CCCC1)C2 | -0.385% |
| CCS(=O)(=O)N1CCc2c(cccc2NCc2nc(C)c(C)o2)C1 | -46.9% |
| Cc1noc(CCCC(=O)NC(C)c2cccnc2)n1 (stereo unspecified) | -12.5% |
| COc1ccc(-c2n[nH]c(C)c2CC(=O)NCCN2CCOCC2)cc1 | -13.4% |
| O=C(NC[C@H]1O[C@H](Cc2cc(-c3ccccn3)on2)CC[C@@H]1O)C1CC1 | -2.69% |
| O=C(Nc1nncs1)NC1CCOc2ccccc21 (stereo unspecified) | -10.4% |
| CCc1nc2n(n1)CC(NCc1nc(-c3cccnc3)no1)CC2 (stereo unspecified) | -8.66% |
| COCCN1CCC(NC(=O)C(C)C)CC1 | -2.45% |
| Cc1cnc(CNC(=O)CCCn2cnc3ccccc3c2=O)cn1 | -7.2% |
| Cn1cc(N2CCC(NC(=O)c3c(F)cccc3Cl)C2=O)cn1 (stereo unspecified) | 0.91% |
| CC(C)(C)c1cc(=O)[nH]c(-c2ccccc2CN2CCC[C@@H](O)C2)n1 | -43.3% |
| Cc1noc(C(C)N2CCc3[nH]c4ccc(Cl)cc4c3C2)n1 (stereo unspecified) | 1.99% |
| CCNC(=O)CCN1CCC(c2cc(N3CCOCC3)nc(C)n2)CC1 | -10.8% |
| Cn1cccc1C(=O)N1CCCCC1c1[nH]ncc1S(C)(=O)=O (stereo unspecified) | -4.66% |
| COc1cc(C)nc(N2CCN(C(=O)CSC)CC2)n1 | -6.42% |
| COC(=O)c1cccc(S(=O)(=O)N2CSCC2C(=O)N(C)C2CC2)c1 (stereo unspecified) | 5.15% |
| O=C(CCc1nc2cccnc2[nH]1)Nc1cccnc1 | 2.92% |

— ChEMBL document CHEMBL4513216, “Probing the Open Global Health Chemical Diversity Library for Multistage-Active Starting Points for Next-Generation Antimalarials” (ACS Infect Dis, 2020)
